# Assay outcomes from PubChem BioAssay.
# GPR7 antag = antagonists of human GPR7 (neuropeptides B/W receptor 1); hit rate 1.1% among 290,000; inhibition, % at 4.4 µM; GPR7-expressing cells, fluorescence antagonist assay; in the data active = inhibition above about 16%, passing the limit was not always enough;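 also: cells stimulated with the agonist NPW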
# Target sequence (P48145 whole entry, looked up): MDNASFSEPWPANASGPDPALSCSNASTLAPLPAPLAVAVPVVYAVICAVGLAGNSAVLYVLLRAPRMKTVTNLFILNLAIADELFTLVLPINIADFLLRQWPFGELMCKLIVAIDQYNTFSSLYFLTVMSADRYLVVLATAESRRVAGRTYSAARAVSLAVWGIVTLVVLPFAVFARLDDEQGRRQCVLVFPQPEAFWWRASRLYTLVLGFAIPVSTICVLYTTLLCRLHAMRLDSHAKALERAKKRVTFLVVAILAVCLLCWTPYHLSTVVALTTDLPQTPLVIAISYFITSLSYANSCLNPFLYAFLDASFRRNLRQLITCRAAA
# T cruzi repl = T. cruzi replication inhibition. hit rate 1.4% among 300,000. T. cruzi beta-gal in NIH3T3, luminescence, 90 h. inhibition, % (concentration not given with the values). AID 1885;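 active = mean inhibition across valid replicates above about 55%, limit read from the data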;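 also: signal also drops with host cell toxicity which is not excluded here; higher percent means less beta-gal luminescence so fewer parasites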
#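 Test system: β-gal T. cruzi (Tulahuen C4) inside NIH/3T3 cells / Quantity: 5,000 cells/well / Measured by: luminescence from GalScreen with 0.05% NP40, read after 60 min / Medium: DMEM plus 2% FBS / Measure: parasite load inhibition, % / Reagent: Tulahuen C4 trypomastigotes, 5000/well / Schedule: co-culture of at least 90 h after 3 h attachment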
# HSF1 activator = increases HSF-1 driven luciferase reporter signal. NIH3T3-HGL HSF-1 luciferase reporter, MG132, 8 h; 100% = twice DMSO control signal. hit rate 1.7% among 300,000. activation, % at 9 µM;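 active = mean replicate activation of at least 50% with a set share of replicates each reaching 50%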
# Jurkat NFkB inh = inhibitors of the PMA/ionomycin-induced NF-kB reporter in Jurkat cells. PMA/ionomycin-induced NF-kB luciferase reporter, luminescence. inhibition, % at 4 µM. hit rate 0.53% among 330,000. AID 435003; in the data active = inhibition above about 50%
# 697 NFkB inh = lowers PMA/ionomycin-induced NF-kB signal in 697 B cells | 697 B-cell NF-kB luciferase reporter, 16 h | inhibition, % at 4 µM | hit rate 0.33% among 330,000 | AID 435022; in the data active = inhibition above about 35%
# HSF1 inhib = HSF1 inhibition; hit rate 0.77% among 300,000; AID 2098; activity change, negative = inhibition, % at 7.5 µM (by protocol); NIH3T3-HGL HSE-luciferase, MG132-induced, luminescence 8 h; hits give low values;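 active = more than half of replicate wells show activity change below -50%, luminescence cut by over half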;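 also: luciferase reports HSF-1 transcriptional activity via heat shock element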
# A number is an active result; – = inactive; · = not tested or not shown. The list is not random: actives were taken first. Their share in the collection is about 4.8%.
SMILES,GPR7 antag,T cruzi repl,HSF1 activator,Jurkat NFkB inh,697 NFkB inh,HSF1 inhib
Cc1nn(C(C)C)c(C)c1CN1CCC(C(=O)Nc2cccc(-c3cccc(F)c3)c2)CC1,–,55.3,–,–,–,–
O=C(/C=C/c1ccc(Br)cc1)c1ccco1,22,–,–,–,–,–
COc1ccc(C(=O)Nc2cc3c(cc2Cl)OCCCO3)cc1,–,–,53.3,–,–,–
O=[N+]([O-])c1ccccc1N/N=C\c1ccccc1F,–,–,65,–,–,–
CC(=O)N(c1ccc2oc(=O)sc2c1)S(=O)(=O)c1cccs1,–,–,–,–,–,–
Cc1ccc(S(=O)(=O)c2nnn3c2nc(N2CCCCC2)c2ccccc23)cc1,–,61.4,–,–,–,–
CCOC(=O)Nc1ccc2c(c1)Sc1ccccc1N2C(=O)CCN1CCOCC1,–,–,63.0,–,–,–
CC(C)(C)NC(=O)CN(c1cccc([N+](=O)[O-])c1)S(=O)(=O)c1ccccc1,–,–,–,–,–,–
Cc1ccsc1C(=O)OCc1csc(-c2ccccc2)n1,–,–,59,–,–,–
COc1ccc(S(=O)(=O)N2CCOCC2)cc1NC(=O)CN1C(=O)NC2(CCCC2)C1=O,·,·,·,–,–,·
CCC1CCCCN1C(=O)CCc1nnc(C2CCCCC2)o1 (stereo not drawn),–,–,–,–,–,–
CC(C)(C)c1ccc(C(=O)NC(=S)Nc2nc3c(s2)CCCC3)cc1,–,–,–,–,–,-58.9
Nc1c(C(=O)CSc2nnnn2-c2ccc(O)cc2)c(=O)[nH]c(=O)n1C1CC1,·,·,·,–,–,·
Cc1ccc(N(CCC#N)C(=O)CCl)cc1C,–,59,–,–,–,–
CCN(CC)S(=O)(=O)c1cccc(-c2nnc(SCC(N)=O)n2CCc2ccccc2)c1,–,–,–,–,–,-60
CSc1cc(-c2ccco2)oc1C(=O)c1ccco1,·,–,51.1,–,–,–
COc1ccc(-c2nn(C)c(=O)c3ccccc23)cc1CNS(C)(=O)=O,–,–,–,–,–,–
CSc1nc2ccc(NC(=O)COc3ccccc3F)cc2s1,·,·,·,–,–,·
COc1ccc(Cl)cc1NC(=O)CCc1nc(-c2ccccc2F)no1,–,–,69,–,–,–
CCOC(=O)Cn1c2c(c(=N)c3c1CCC3)CCC2,–,–,–,–,–,–
CC(=O)Nc1ccc(Oc2ccccc2)cc1,–,–,–,–,–,–
Cc1cc(Cl)ccc1OCC(=O)Nc1nc(-c2cccnc2)cs1,–,–,–,–,–,-60
O=C1OCC2=C1C(c1ccc(F)cc1)c1cc3c(cc1N2)OCO3 (stereo not drawn),19,·,·,·,·,·
CC12CN(C(=S)Nc3ccccc3)CC(C)(CN(C(=S)Nc3ccccc3)C1)C2=O,–,–,73.6,–,–,–
CCOC(=O)c1ccc(NC(=O)c2ccccc2)cc1,–,–,–,–,–,–
SMILES,GPR7 antag,T cruzi repl,HSF1 activator,Jurkat NFkB inh,697 NFkB inh,HSF1 inhib
COc1ccc(N(CC(=O)NCCC2=CCCCC2)S(=O)(=O)c2ccccc2)cc1,–,–,97.3,–,–,–
O=C(Nc1ccc(N2CCN(C(=O)c3cccs3)CC2)cc1)c1cccc(F)c1,–,–,–,–,–,–
Cn1c(SCC(=O)NNC(=O)Nc2ccc(Cl)cc2)nnc1-c1ccccc1,–,–,55.5,–,–,–
Cc1nc2ccc(NC(=O)N3CCSCC3)cc2s1,–,–,–,–,–,-59.7
O=C(OCC(=O)N1CCc2ccccc2C1)c1cccs1,–,–,80,–,–,–
Cc1sc2nc(CN3CCCCC3)nc(Cl)c2c1C,–,–,–,–,–,–
O=C(Oc1c(CN2CCOCC2)cc(Cl)c2cccnc12)c1ccccc1F,–,74,–,–,–,–
O=C(NCc1cccnc1)c1ccccc1NS(=O)(=O)c1ccc(Br)cc1,·,·,·,–,–,·
CCOC(=O)c1ccc(NC(=S)NC(=O)C2CCCC2)cc1,–,–,–,–,–,-74.1
Cc1nc(N)nc(N)c1/C=C/C(C)(C)c1ccc(Cl)cc1,–,60.5,–,·,·,–
CN1CCCC(C#CC(O)(c2ccccc2)c2ccccc2)C1 (stereo not drawn),–,–,–,–,–,–
CCC(=O)NC(c1cc(Cl)c2cccnc2c1O)C(C)C (stereo not drawn),·,·,·,–,–,·
O=C(NCc1cccs1)c1ccccc1[N+](=O)[O-],–,–,–,–,–,-70
CCCC(=O)Nc1nnc(S(=O)(=O)N(CC(C)C)c2ccccc2)s1,–,–,–,–,–,–
COc1ccc(S(=O)(=O)N2CCOCC2)cc1NC(=O)C1COc2ccccc2O1 (stereo not drawn),·,–,–,–,–,–
Cc1c(C(=O)C(=O)N2c3ccccc3CC2C)c2ccccc2n1C (stereo not drawn),–,–,–,–,–,–
CC(=O)[C@@]1(O)CCC2C3CC[C@H]4C[C@@H](O)CC[C@]4(C)C3CC[C@@]21C (stereo partly drawn),·,·,·,–,–,·
Cc1cc(C)cc(N(CC(=O)Nc2cc(C)ccc2C)S(=O)(=O)c2c(C)[nH]c(=O)[nH]c2=O)c1,–,–,–,–,–,–
O=C(O)CN(c1cccc(C(F)(F)F)c1)S(=O)(=O)c1ccccc1,–,–,–,–,–,–
COc1cc(OC)cc(C(=O)O/N=C(\N)c2ccccn2)c1,–,–,55,–,–,–
O=C(CCCn1cc([N+](=O)[O-])cn1)Nc1ccc2c(c1)OCO2,–,–,–,–,–,–
Cc1ccc(-c2csc(NC(=O)N3CCOCC3)n2)cc1,–,–,–,–,–,–
COc1ccc2[nH]c(CN3CCN(CC=C(C)C)C(CCO)C3)c(C)c2c1 (stereo not drawn),–,–,–,–,–,–
CN(C)c1ccc(C(=O)/C=C/c2cccnc2)cc1,–,–,52,–,–,–
Cc1c(CCC(=O)O)c(=O)oc2cc3occ(-c4ccc(F)cc4)c3cc12,–,–,–,–,–,–
CC(NS(=O)(=O)c1ccc(F)cc1)C(=O)Nc1ccc2c(c1)OCCO2 (stereo not drawn),–,–,–,–,–,–
CCOc1cc(C)c(C(C)C)cc1S(=O)(=O)n1cnc(C)c1,–,55.3,–,–,–,–
N#CC1=C(N)Oc2c(O)cc3ccccc3c2C1c1ccsc1 (stereo not drawn),–,–,71,–,–,–
